Compounds with a hit are over-represented: about 4.8% of the library has one in this group of screens.
GPR7 antagonist: blocks human GPR7 receptor signaling. GPR7-expressing cells, fluorescence antagonist assay. inhibition, % at 4.4 µM. AID 1861. P48145. 290,000 compounds, 1.1% hits; in the data active = inhibition above about 16%, passing the limit was not always enough;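 note: cells stimulated with the agonist NPW; 0% = agonist with vehicle and 100% = vehicle without agonist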
Target sequence (P48145 whole entry, looked up): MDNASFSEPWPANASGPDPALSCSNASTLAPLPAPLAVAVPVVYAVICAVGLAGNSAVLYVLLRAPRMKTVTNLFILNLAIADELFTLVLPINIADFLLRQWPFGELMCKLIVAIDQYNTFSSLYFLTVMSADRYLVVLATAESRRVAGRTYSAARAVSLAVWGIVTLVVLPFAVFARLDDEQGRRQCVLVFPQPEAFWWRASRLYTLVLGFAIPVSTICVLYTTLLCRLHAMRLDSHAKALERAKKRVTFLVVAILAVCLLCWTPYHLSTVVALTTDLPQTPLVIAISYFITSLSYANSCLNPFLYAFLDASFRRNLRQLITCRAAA
HSF1 activator: increases HSF-1 driven luciferase reporter signal; AID 504408; activation, % at 9 µM; NIH3T3-HGL HSF-1 luciferase reporter, MG132, 8 h; 100% = twice DMSO control signal; 300,000 compounds, 1.7% hits;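 active = mean replicate activation of at least 50% with a set share of replicates each reaching 50%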;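 note: 0% = median of the neutral control wells and 100% = twice that signal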
697 NFkB inh: inhibitors of the PMA/ionomycin-induced NF-kB reporter in 697 B cells; AID 435022; inhibition, % at 4 µM; 697 B-cell NF-kB luciferase reporter, 16 h; 330,000 compounds, 0.33% hits; in the data active = inhibition above about 35%
HSF1 inhib: HSF1 inhibition; NIH3T3-HGL HSE-luciferase, MG132-induced, luminescence 8 h; active compounds read low; 300,000 compounds, 0.77% hits; activity change, negative = inhibition, % at 7.5 µM (by protocol);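 active = more than half of replicate wells show activity change below -50%, luminescence cut by over half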;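 note: luciferase reports HSF-1 transcriptional activity via heat shock element; 0% = median of DMSO wells and -100% = zero luminescence signal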
Jurkat NFkB inh: lowers PMA/ionomycin-induced NF-kB signal in Jurkat cells; PMA/ionomycin-induced NF-kB luciferase reporter, luminescence; inhibition, % at 4 µM; 330,000 compounds, 0.53% hits; in the data active = inhibition above about 50%
T cruzi inh: T. cruzi replication inhibition. T. cruzi beta-gal in NIH3T3, luminescence, 90 h. inhibition, % (test concentration not listed). AID 1885. 300,000 compounds, 1.4% hits;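 active = mean inhibition across valid replicates above about 55%, limit read from the data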;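 note: signal also drops with host cell toxicity which is not excluded here; 0% = plate median of DMSO wells and 100% = zero luminescence signal; higher percent means less beta-gal luminescence so fewer parasites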
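System: Mouse NIH/3T3 fibroblasts infected with β-gal-expressing T. cruzi Tulahuen C4 | Quantity: NIH/3T3 cells, 5,000 per well | Reagent: 5000 reporter trypomastigotes per well | Dosing: Compound pinned at 50 nL/well, DMSO | Schedule: 3 h host attachment, then at least 90 h co-culture | Detection: GalScreen luminescence, 60 min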
The depositor's hits bear a star; / = no result given.

SMILES	GPR7 antagonist	HSF1 activator	697 NFkB inh	HSF1 inhib	Jurkat NFkB inh	T cruzi inh
CC1(C)CC2CC(C)(CN2C(=O)c2ccc([N+](=O)[O-])cc2)C1 (stereo not given)	-5	2	5	7	-15	-5
CCOC(=O)Cc1nnc2c(Nc3ccc(C)cc3)nc3nonc3n12	1	3	-25	8	-27	-6
COc1ccc(/C=C2\CN(Cc3ccccc3)C/C(=C\c3ccc(OC)cc3OC)C2=O)c(OC)c1	-16	-49	18	-48	4	81*
CC(C)Cn1c(SCC(=O)NCc2ccc(Cl)cc2)nnc1-c1cccc(S(=O)(=O)N2CCOCC2)c1	6	-10	12	5	18	18
COc1ccc(-n2c(C)cc(-c3csc(NC(=O)c4ccc(S(=O)(=O)N(C)C)cc4)n3)c2C)cc1	3	-66	21	-54*	17	-7
O=C(N1CCOCC1)C12CCC3CC(CC(C3)C1)C2	-6	-64	-11	-54*	-10	-16
O=C(O)/C(=C\c1ccco1)NC(=O)c1ccco1	-7	-17	8	-8	-3	-4
N#C/C(=C(/O)c1ccc(Br)s1)c1nc2ccccc2[nH]1	7	4	-106	-3	15	-41
Cc1nnc(-c2ccccc2)c(=O)n1/N=C/c1c(O)ccc2ccccc12	-12	-6	-31	-12	10	65*
CC(C)OCCCNC(=O)c1ccccc1NC(=O)C1=CSCCO1	-18	16	-12	0	12	6
COc1ccc2[nH]c3c(=O)n(CCCN4CCOCC4)cnc3c2c1	-8	-70	-1	-63*	-5	17
C=C(C)CN(CC)C(=O)CN1C(=O)NC2(CCCc3ccccc32)C1=O (stereo not given)	12	8	5	1	19	-12
N#CC(C#N)=C1C=CC=CN1/C(=C\c1ccccc1)C(=O)c1cccs1	-6	214*	-4	182	1	30
COc1cc(/C=C/c2noc(-c3ccccc3O)n2)cc(OC)c1OC	-6	13	-77	5	-58	-14
Cc1cc(=O)oc2cc(OCC(=O)N3CCCC3)c(Cl)cc12	/	/	19	/	6	/
Clc1ccc(-n2ncc3c(N4CCCCCC4)ncnc32)cc1	2	-90	-141	-89*	16	-14
Cn1c(SCC(=O)Nc2ccc(Cl)cc2F)nnc1-c1ccco1	-12	29	4	-2	-7	-3
Cc1ccc(NC(=O)c2cc(NC(=O)c3ccco3)ccc2N2CCOCC2)cc1	6	-72	-4	-64*	0	21
O=C(N/N=C/c1cccc([N+](=O)[O-])c1)c1cccs1	7	54*	-34	24	-28	0
Cc1ccc(CC(=O)Nc2nccs2)cc1C	6	-10	-1	-15	17	-12
COc1ccc(Nc2nc(N)nc(CSc3nnc(N)s3)n2)cc1	-5	37	-45	11	-41	2
CCC(C)NS(=O)(=O)c1ccc(S(=O)(=O)N(CCc2ccc(OC)c(OC)c2)Cc2cccs2)cc1 (stereo not given)	19	13	-5	2	21	57*
O=C(CSc1ccc2c(c1)OCCO2)NCc1ccccc1	2	6	9	-8	-2	-6
CCOC(=O)c1c(/N=C/c2cc([N+](=O)[O-])ccc2O)sc(C)c1C	23*	29	-22	1	-8	-15
O=C(Cc1ccc([N+](=O)[O-])cc1)N1N=C(C2CC2)CC1(O)C(F)(F)F (stereo not given)	0	68*	9	12	16	-6
SMILES	GPR7 antagonist	HSF1 activator	697 NFkB inh	HSF1 inhib	Jurkat NFkB inh	T cruzi inh
CCCCN(C(=S)NC(=O)c1cc(OC)c(OC)c(OC)c1)c1c(N)n(Cc2ccccc2)c(=O)[nH]c1=O	-5	-7	-1	3	6	-14
COc1ccc(C(=O)N2CCN(CCCc3ccccc3)CC2)cc1OC	0	3	-16	-6	-16	36
COC(=O)C1CCCCN1C(=O)c1cc(COc2cccc3cccnc23)on1 (stereo not given)	-11	2	-23	-2	3	-2
COc1ccc2nc(C)cc(Nc3ccc(C)cc3)c2c1	-6	5	-24	1	0	29
Cc1cc(N/N=C/c2ccccc2Cl)nc(NCc2ccccc2)n1	-5	13	2	-2	19	31
COC(=O)c1ccccc1NC(=O)CSc1nc(Nc2ccccc2)nc(N2CCOCC2)n1	-20	77*	15	41	-4	51
Cc1cc(C)c(Nc2ncccc2C(=O)O)c(C)c1	-12	12	19	5	0	4
CCOc1ccc(Br)cc1C1C(C(=O)OC)=C(N)Oc2cc(N(C)C)ccc21 (stereo not given)	-11	-1	16	5	25	69*
COc1ccccc1-c1nnc(SC2CCc3ccccc3NC2=O)s1 (stereo not given)	0	-63	-9	-52*	15	22
O=C(Cn1ncc(Cl)c(Cl)c1=O)c1ccc(Cl)cc1	8	56*	/	29	/	75*
CC(NC(=O)/C=C/c1ccco1)c1nc2ccccc2n1Cc1ccccc1F (stereo not given)	3	65*	-33	33	7	18
CCOc1ccc(NC(=O)C2CCCN(c3nn4c(=O)cc(C)nc4s3)C2)cc1 (stereo not given)	-10	-69	9	-62*	1	-7
O=C(c1ccc(-c2ccc([N+](=O)[O-])cc2Cl)o1)N1CCOCC1	20*	27	9	20	-19	8
c1ccc2c(c1)CC/C2=N/Nc1nc2ccccc2[nH]1	-8	51*	-85	13	-117	67*
c1ccc2c(C3=NNC(=NC4CC4)SC3)c[nH]c2c1	2	157*	-113	87	-110	-15
COc1ccc(/C=C2\SC(N3CCCCC3)=NC2=O)cc1OC	-10	34	-1	12	-13	7
O=C(NC1CCCCC1)c1ccc([N+](=O)[O-])o1	7	16	-7	-2	13	39
COc1ccccc1/C=C1/SC(=S)N(C(C)C(=O)NC2C=CS(=O)(=O)C2)C1=O (stereo not given)	-19	64*	-14	10	13	-5
CN(C)CCN(C(=O)c1ccc(S(=O)(=O)N2CCc3ccccc32)cc1)c1nc2ccc(F)cc2s1	-12	14	8	5	-34	63*
Cc1ccc(-n2cc(C(=O)c3ccccc3O)cn2)cc1	-3	-79	-188	-77*	-69	-9
CC(C)(C)c1ccc(CSc2nnc(-c3ccccn3)n2Cc2ccco2)cc1	-7	38	-79	13	-21	4

Screens (PubChem BioAssay)
